Data reported in ChEMBL document CHEMBL4270537, “Design and biological evaluation of novel triaryl pyrazoline derivatives with dioxane moiety for selective BRAFV600E inhibition” (Eur J Med Chem, 2018).

Key:
[1] = molecular target: Serine/threonine-protein kinase B-raf (Homo sapiens, UniProt P15056); assay: Inhibition of recombinant human full length GST-tagged wild type BRAF expressed in baculovirus expression system using recombinant human full length N-terminal His-tagged MEK1 as substrate preincubated for 1 hr followed by substrate addition measured after 25 mins
Chain of Serine/threonine-protein kinase B-raf (P15056 whole entry): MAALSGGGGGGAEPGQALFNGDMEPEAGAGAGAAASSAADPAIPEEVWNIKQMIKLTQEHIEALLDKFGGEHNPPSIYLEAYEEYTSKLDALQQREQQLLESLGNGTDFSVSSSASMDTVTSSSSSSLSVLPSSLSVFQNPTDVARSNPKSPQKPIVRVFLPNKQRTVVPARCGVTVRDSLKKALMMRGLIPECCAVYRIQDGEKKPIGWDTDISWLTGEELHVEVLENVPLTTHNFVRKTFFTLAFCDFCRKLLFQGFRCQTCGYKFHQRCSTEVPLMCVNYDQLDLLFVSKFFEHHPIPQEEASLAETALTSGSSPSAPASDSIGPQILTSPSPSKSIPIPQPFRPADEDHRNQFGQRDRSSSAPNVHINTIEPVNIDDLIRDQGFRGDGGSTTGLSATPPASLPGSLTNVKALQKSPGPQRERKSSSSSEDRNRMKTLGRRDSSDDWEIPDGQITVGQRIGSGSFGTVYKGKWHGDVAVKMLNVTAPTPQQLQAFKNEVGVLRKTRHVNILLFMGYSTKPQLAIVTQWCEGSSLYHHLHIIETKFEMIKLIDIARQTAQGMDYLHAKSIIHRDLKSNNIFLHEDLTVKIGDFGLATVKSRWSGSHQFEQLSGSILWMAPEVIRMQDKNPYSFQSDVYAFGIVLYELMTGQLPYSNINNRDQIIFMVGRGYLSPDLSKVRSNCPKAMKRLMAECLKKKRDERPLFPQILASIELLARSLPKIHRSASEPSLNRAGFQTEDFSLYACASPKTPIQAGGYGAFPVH

[2] = Antiproliferative activity against human WM1361 cells after 48 hrs by MTT assay; format: functional; settings: WM1361, 48 h
Outline: (§1)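 MTT reduction assay. Cell lines grown to log phase in DMEM with 10% FBS (A375 in DMEM with sodium pyruvate added), seeded at 10⁴ cells/well in 96-well plates. Three replicate wells per concentration, each assay run three times, GI50 averaged.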

[3] = Cytotoxicity against HEK293T cells assessed as decrease in cell viability after 48 hrs by MTT assay; format: cell-based, HEK-293T; settings: human; outline: as §1
[4] = Cytotoxicity against human LO2 cells assessed as decrease in cell viability after 48 hrs by MTT assay; format: cell-based, L02; outline: as §1
[5] = molecular target: Mitogen-activated protein kinase 8 (Homo sapiens, UniProt P45983); assay: Inhibition of N-terminal flag-tagged JNK1 (unknown origin) expressed in baculovirus expression system after 60 mins in presence of [gamma-32P]ATP by topcount scintillation method
Chain of Mitogen-activated protein kinase 8 (P45983 whole entry): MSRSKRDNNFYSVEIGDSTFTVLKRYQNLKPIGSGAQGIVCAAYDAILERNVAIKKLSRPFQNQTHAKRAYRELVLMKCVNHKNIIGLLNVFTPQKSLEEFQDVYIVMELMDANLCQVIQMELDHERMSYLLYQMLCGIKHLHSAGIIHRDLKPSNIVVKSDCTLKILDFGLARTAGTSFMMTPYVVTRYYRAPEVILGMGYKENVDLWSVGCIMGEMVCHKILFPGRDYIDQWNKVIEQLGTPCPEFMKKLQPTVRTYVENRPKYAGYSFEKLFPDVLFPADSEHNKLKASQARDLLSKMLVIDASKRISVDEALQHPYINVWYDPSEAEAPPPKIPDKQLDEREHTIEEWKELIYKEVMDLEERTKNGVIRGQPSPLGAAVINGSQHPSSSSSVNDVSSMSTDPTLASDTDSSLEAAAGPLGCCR
Outline: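 Baculovirus-expressed N-terminal FLAG-tagged kinases in 25 mM HEPES pH 7.5, 10 mM Mg acetate, 1 mM DTT, 0.5 µM ATP plus [γ-³²P]ATP, 50 µL. p38α: 100 ng enzyme, MBP substrate. JNK1: 10 ng enzyme, 1 µg c-Jun. Compound and enzyme preincubated 5 min, ATP started the reaction, 60 min at 30 °C. Stopped with 10% TCA, filtered, washed with 3% phosphoric acid, counted by TopCount.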

A-375 [6] = assay: Induction of apoptosis in human A375 cells assessed as early apoptotic cells at 2 uM after 24 hrs by Annexin V-FITC/PI staining based flow cytometry (reference value: 5.42%); format: functional
Outline: (§2)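 Apoptosis time course. A375 cells in 24-well plates (about 10⁵/well) at 2 µM for 0, 24, 48 and 72 h. Harvested by trypsin, washed in PBS, stained 15 min at room temperature in the dark with Annexin V-FITC/PI, analysed by flow cytometry.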

A-375 [7] = assay: Induction of apoptosis in human A375 cells assessed as late apoptotic cells at 2 uM after 24 hrs by Annexin V-FITC/PI staining based flow cytometry (reference value: 3.61%); format: functional; outline: as §2
A-375 [8] = assay: Induction of apoptosis in human A375 cells assessed as necrotic cells at 2 uM after 48 hrs by Annexin V-FITC/PI staining based flow cytometry (reference value: 1.55%); format: functional
A-375 [9] = assay: Induction of apoptosis in human A375 cells assessed as necrotic cells at 2 uM after 72 hrs by Annexin V-FITC/PI staining based flow cytometry (reference value: 1.55%); format: functional
A-375 [10] = assay: Induction of apoptosis in human A375 cells assessed as necrotic cells at 2.5 uM after 24 hrs by Annexin V-FITC/PI staining based flow cytometry (reference value: 1.61%); format: functional
A-375 [11] = assay: Induction of apoptosis in human A375 cells assessed as viable cells at 5 uM after 24 hrs by Annexin V-FITC/PI staining based flow cytometry (reference value: 88.7%); format: functional; settings: A-375, 24 h, read-out: Activity
A-375 [12] = assay: Induction of apoptosis in human A375 cells assessed as early apoptotic cells at 5 uM after 24 hrs by Annexin V-FITC/PI staining based flow cytometry (reference value: 5.45%); format: functional
A-375 [13] = assay: Induction of apoptosis in human A375 cells assessed as late apoptotic cells at 10 uM after 24 hrs by Annexin V-FITC/PI staining based flow cytometry (reference value: 4.26%); format: functional
A-375 [14] = assay: Induction of apoptosis in human A375 cells assessed as late apoptotic cells at 20 uM after 24 hrs by Annexin V-FITC/PI staining based flow cytometry (reference value: 4.26%); format: functional
A-375 [15] = assay: Cell cycle arrest in human A375 cells assessed as accumulation at G1 phase at 2 uM after 24 hrs by propidium iodide staining based flow cytometry (reference value: 73.6%); format: functional
A-375 [16] = assay: Cell cycle arrest in human A375 cells assessed as accumulation at S phase at 2 uM after 48 hrs by propidium iodide staining based flow cytometry (reference value: 21.3%); format: functional
A-375 [17] = assay: Cell cycle arrest in human A375 cells assessed as accumulation at G1 phase at 2 uM after 72 hrs by propidium iodide staining based flow cytometry (reference value: 73.6%); format: functional
A-375 [18] = assay: Cell cycle arrest in human A375 cells assessed as accumulation at G2/M phase at 2 uM after 72 hrs by propidium iodide staining based flow cytometry (reference value: 5.1%); format: functional
A-375 [19] = assay: Cell cycle arrest in human A375 cells assessed as accumulation at S phase at 2.5 uM after 24 hrs by propidium iodide staining based flow cytometry (reference value: 21.3%); format: functional
A-375 [20] = assay: Cell cycle arrest in human A375 cells assessed as accumulation at G1 phase at 5 uM after 24 hrs by propidium iodide staining based flow cytometry (reference value: 73.6%); format: functional
A-375 [21] = assay: Cell cycle arrest in human A375 cells assessed as accumulation at S phase at 5 uM after 24 hrs by propidium iodide staining based flow cytometry (reference value: 21.3%); format: functional
A-375 [22] = assay: Cell cycle arrest in human A375 cells assessed as accumulation at G1 phase at 10 uM after 24 hrs by propidium iodide staining based flow cytometry (reference value: 73.6%); format: functional
A-375 [23] = assay: Cell cycle arrest in human A375 cells assessed as accumulation at S phase at 10 uM after 24 hrs by propidium iodide staining based flow cytometry (reference value: 21.3%); format: functional
A-375 [24] = assay: Cell cycle arrest in human A375 cells assessed as accumulation at S phase at 20 uM after 24 hrs by propidium iodide staining based flow cytometry (reference value: 21.3%); format: functional
A-375 [25] = assay: Induction of apoptosis in human A375 cells after 24 to 72 hrs by Annexin V-FITC/PI staining based flow cytometry; format: functional, cell-based; outline: as §2
[26] = system: Serine/threonine-protein kinase B-raf (Homo sapiens), P15056 [V600E]; assay: Inhibition of BRAF V600E mutant in human A375 cells assessed as decrease in MEK1/2 phosphorylation after 30 mins by Western blot analysis; format: cell-based
Chain of Serine/threonine-protein kinase B-raf (Homo sapiens), P15056 [V600E] (P15056 whole entry V600E): as the sequence (P15056 whole entry) above, with V600E counted along it
Outline: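 A375 cells treated with compound at 0, 0.05, 0.1 and 0.5 µM, then PBS-rinsed and lysed in RIPA with protease inhibitors on ice for 30 min. Lysate was cleared at 12,000 g, 4 °C, and protein assayed by BCA. Samples run on SDS-PAGE and transferred to PVDF. Membranes were milk-blocked, probed with primary antibody (1:500) overnight at 4 °C, then secondary antibody (1:5000) for 1 h at room temperature.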

A-375 [27] = assay: Antitumor activity against human A375 cells xenografted in nude mouse assessed as decrease in tumor weight at 10 mg/kg, ip administered every second day for 14 days and measured on day 15 relative to control; format: functional
Outline: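 A375 cells, 3 × 10⁶ in 0.1 mL cold PBS, injected subcutaneously into right flank of nude mice. Treatment began when tumors reached ~100 mm³; mice randomized, 5 per group. Compound suspended in olive oil, given intraperitoneally every second day for 14 days. Body weight recorded every two days; tumors excised and weighed on day 15.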

**Q.** What does the source list for `COc1cccc(C2=NN(C(=S)Nc3ccccc3)C(c3ccc4c(c3)OCCO4)C2)c1` (configuration not stated)?
**A.** IC50 [1]: > 200 µM; GI50 [2]: > 200 µM; GI50 at 48 h [3]: > 200 µM; GI50 at 48 h [4]: > 200 µM; IC50 [5]: > 200 µM; Activity (A-375 [6]): 10.9%; Activity (A-375 [7]): 6.76%; Activity (A-375 [8]): 3.05%; Activity (A-375 [9]): 2.24%; Activity (A-375 [10]): 3.46%; viability at 5 µM (A-375 [11]): 65%; Activity (A-375 [12]): 23.4%; Activity (A-375 [13]): 10.8%; Activity (A-375 [14]): 11%; Activity (A-375 [15]): 72.4%; Activity (A-375 [16]): 26.2%; Activity (A-375 [17]): 35.6%; Activity (A-375 [18]): 36.8%; Activity (A-375 [19]): 19.5%; Activity (A-375 [20]): 61.3%; Activity (A-375 [21]): 28.4%; Activity (A-375 [22]): 68.1%; Activity (A-375 [23]): 13.8%; Activity (A-375 [24]): 16.9%; Activity (A-375 [25]): Dose-dependent effect; inhibition [26]: Dose-dependent effect; fold change (FC) (A-375 [27]): 2
